# NS3 helicase inh: inhibitors of Hepatitis C virus NS3 helicase. NS3 helicase DNA unwinding, Cy5 molecular beacon fluorescence. inhibition, % at 10.9 µM. 290,000 compounds, 0.56% hits. AID 1800;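 active means inhibition above the mean of all tested compounds plus 3 SD, set per campaign, cut at about 35% in these data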;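 further: 0% = DMSO wells and 100% = thioflavine S control wells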
#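 System: HCV NS3 helicase fragment; control set: DMSO and thioflavine S; technique: Cy5 fluorescence at 0 and 60 min, beacon hairpin quenching; reagent: beacon DNA duplex substrate plus ATP; replicates: singlicate; schedule: 1 h reaction at 25 °C, ATP-initiated; medium: MOPS buffer pH 6.5 with MgCl2, DTT, Tween20, BSA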
# HSP90 refold inh: blocks HSP90-mediated luciferase refolding in reticulocyte lysate. AID 1789. Rabbit reticulocyte lysate, luciferase refolding luminescence, 3 h. inhibition, % at 5.6 µM. 290,000 compounds, 0.91% hits;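 active means inhibition above the screen-wide mean plus 3 SD, computed separately per campaign, cut at about 16% in these data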;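 further: 0% = DMSO wells and 100% = 60 µM geldanamycin wells; inhibitors lower the luminescence because luciferase stays unfolded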
# HSF-1 act: increases HSF-1 driven luciferase reporter signal; AID 504408; NIH3T3-HGL HSF-1 luciferase reporter, MG132, 8 h; 100% = twice DMSO control signal; activation, % at 9 µM; 300,000 compounds, 1.7% hits;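 active means mean replicate activation of at least 50% with a set share of replicates each reaching 50%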;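 further: 0% = median of the neutral control wells and 100% = twice that signal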
# HSF1 inhib: HSF1 inhibition; 300,000 compounds, 0.77% hits; activity change, negative = inhibition, % at 7.5 µM (by protocol); NIH3T3-HGL HSE-luciferase, MG132-induced, luminescence 8 h; stronger effect = lower value;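 active means more than half of replicate wells show activity change below -50%, luminescence cut by over half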;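 further: luciferase reports HSF-1 transcriptional activity via heat shock element; 0% = median of DMSO wells and -100% = zero luminescence signal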
# Hep lipid drop: modulators of hepatic lipid droplet formation. AML12 mouse hepatocytes, oleate lipid droplets, BODIPY imaging. inhibition, % at 6.5 µM. 240,000 compounds, 0.4% hits. AID 1656;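 active means lipid droplet intensity inhibited by at least 50%, with more than 500 cells counted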
#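 Test system: AML12 hepatocytes (mouse); reagent: oleate loading, 100 µM; dosing: one dose, 6.5 µM compound; incubation: overnight exposure; signal: fluorescence imaging, 20x objective, two fields per well; read-out basis: % inhibition of corrected integrated BODIPY droplet signal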
# Numbers without * were called inactive; . = not tested or not shown. Rows were chosen to be rich in hits. Some 3.8% of all compounds tested hit in one or more screens of this group.
SMILES,NS3 helicase inh,HSP90 refold inh,HSF-1 act,HSF1 inhib,Hep lipid drop
COc1ccc(NC(=O)c2cc(C)nc3ccccc23)cc1S(=O)(=O)Nc1ccccc1Cl,-5,1,-2,7,7
CC1CCN(C(=O)CSc2nc3ccccc3s2)CC1,5,-6,54*,30,.
O=C(Oc1ccc(NC2=NS(=O)(=O)c3ccccc32)cc1)c1cccnc1,9,4,52*,16,24
COC(=O)c1c(NC(C)=O)sc(C(=O)Nc2ccccc2)c1C,-4,-2,12,5,14
O=C(CSc1c2c(nc3ccccc13)CCCC2)NCc1ccco1,16,1,86*,40,18
CCC(C)NC(=O)C1(C)CCC(=O)N1Cc1ccccc1OC (stereo not drawn),-2,3,-80,-74*,-16
CCC(=O)N1N=C(c2c(-c3ccccc3)c3cc(Cl)ccc3[nH]c2=O)CC1c1ccco1 (stereo not drawn),3,0,2,-9,-55
CCN1C(=O)/C(=C\N2CCCCCC2)SC1=S,-5,2,67*,48,.
CC(NC(=O)c1ccco1)c1nc(-c2ccc(Cl)cc2)no1 (stereo not drawn),-2,8,9,9,-6
Cc1ccc(C(=O)COC(=O)c2cnccn2)cc1,8,-1,-3,-1,.
COc1ccc(C(=O)N[C@H](C(=O)Nc2nc3ccccc3[nH]2)C(C)C)cc1,16,5,34,1,18
O=C(O)c1cc(Cl)c(Cl)cc1C(=O)N1CCOCC1,-17,-1,-13,-9,-1
COC(=O)/C(=C1/Oc2cc(C)oc(=O)c2S1)C(F)(F)F,5,3,-79,-79*,-33
Cc1cc(C)cc(NC(=O)N2CCN(Cc3ccc4c(c3)OCO4)CC2)c1,-16,1,-63,-58*,14
CCCCCCC(=O)Nc1nc(C)c(-c2csc(Nc3cc(OC)ccc3OC)n2)s1,2,-2,-54,-39,.
CCc1ccccc1-n1c(SCC(=O)N2CCCC2)nc2[nH]ncc2c1=O,17,-3,17,-3,5
O=C1c2ccccc2NC(c2ccco2)N1/N=C/c1ccco1 (stereo not drawn),1,4,21,12,-7
CN(C)/C=N/C1=C(C#N)C(c2ccc(Br)cc2)c2ccc3ccccc3c2O1 (stereo not drawn),19,17*,4,9,.
Cc1ccc(-c2noc(-c3ccccc3C(=O)NCc3ccco3)n2)cc1,-2,-2,10,7,-15
Cc1ccc2c(CC(=O)N3CCc4ccccc43)coc2c1,-4,0,77*,76,.
O=C1CS/C(=N\N=C\c2ccccc2Cl)N1CC1CC1,0,3,21,-1,15
O=C1N/C(=C\c2ccc(O)cc2)C(O)=C1C=NCc1ccccc1,-17,1,64*,41,0
CC(C)[C@H](NC(=O)[C@@H]1Cc2ccccc2CN1C(=O)OC(C)(C)C)C(=O)NCC1CCCO1 (stereo partly drawn),27,-1,14,1,-7
COCCCN1C(=O)c2[nH]nc(-c3ccccc3O)c2C1c1cccc(Cl)c1 (stereo not drawn),-1,11,71*,36,.
CCOc1ccc(CCNC(=O)c2cc3sccc3n2C)cc1OCC,-3,-1,0,-2,101*
SMILES,NS3 helicase inh,HSP90 refold inh,HSF-1 act,HSF1 inhib,Hep lipid drop
COC(=O)Cn1c(=O)c2c(nc3n2CC(C)CN3CCc2ccccc2)n(C)c1=O (stereo not drawn),-8,-5,63*,18,-4
CCN(CC(=O)N1CCOCC1)S(=O)(=O)c1ccc(Cl)cc1,-3,0,-6,-8,-12
O=[N+]([O-])c1nn(-c2ccc3c(c2)OCCO3)n(O)c1=NCc1ccc(F)cc1,16,3,54*,23,-34
CCN(CC)Cc1c(O)ccc2cc(-c3nc4ccccc4n3C)c(=O)oc12,25,-2,68*,25,5
CN(C)/C=N/c1nc(-c2ccc3ccccc3c2)cs1,-20,1,46,37,13
Cc1onc(-c2c(F)cccc2Cl)c1C(=O)N(Cc1ccccc1)C(C)C,-2,-8,5,8,-21
COC(=O)c1ccc(NC(=O)c2nc(S(=O)(=O)Cc3cccc(C)c3)ncc2Cl)cc1,-13,0,-88,-86*,-22
O=c1c2ccccc2cnn1CCOc1cccc(Br)c1,-10,-2,94*,55,-1
CC(C)[C@H](NC(=O)N1CCn2c1nc1ccccc12)C(=O)NC1CCCCC1,31,2,-5,-3,6
Cc1ccc(-c2csc3nc(C)n(N)c(=O)c23)cc1,1,-5,4,2,4
O=S(=O)(c1ccc(OCC2CO2)cc1)c1ccc(OCC2CO2)cc1 (stereo not drawn),1,1,11,3,6
COc1ccccc1CN1CC(C(=O)NCCc2ncccc2C)CCC1=O (stereo not drawn),-1,-2,79*,31,14
O=C(O)C1CCCCC1C(=O)Nc1ccc2c(c1)CCC2 (stereo not drawn),2,7,123*,84,0
Cc1cc(NC(=O)CN(C)S(=O)(=O)c2ccc(-c3ccc(=O)[nH]n3)s2)ccc1Br,5,-3,1,-9,-38
Cc1ccc(C(=O)NC2CCCN(c3ccc(C(F)(F)F)cn3)C2)cn1 (stereo not drawn),-2,2,54*,12,1
COc1ccc(/C=N/Nc2ccc(C(=O)O)cc2)c(OC)c1OC,-2,-1,1,0,-9
CC(/C=C/c1cccs1)=C\C(=O)O,4,-1,92*,38,.
O=c1c2ccccc2nnn1COc1ccc(Cl)cc1Br,6,0,56*,40,1
Cc1ccc(CC2CC(=O)N(Cc3ccco3)C2=O)cc1 (stereo not drawn),-3,2,73*,42,.
CCOC(=O)C1=C(C)N(C)C(=O)NC1c1cccc2ccccc12 (stereo not drawn),0,2,-16,8,.
CC(=O)Nc1ccc(S(=O)(=O)N2CCN(c3ncccn3)CC2)cc1,-4,-3,4,4,10
CCOC(=O)c1c(C)n(-c2ccc(C)cc2)c2c(C(C(C)=O)C(=O)O)c(Br)c(O)c(O)c12 (stereo not drawn),8,-3,-1,11,2
COc1cc(C(Nc2ccccn2)c2ccc3ccc(C)nc3c2O)cc(OC)c1O (stereo not drawn),14,0,183*,130,.
O=C(N/N=C/c1cc([N+](=O)[O-])ccc1O)c1ccncc1,-3,-3,-61,-54*,2
COc1ccc(N2CCN(S(=O)(=O)c3ccc(OC)c(C(=O)N4CCCC4)c3)CC2)cc1,-1,-5,34,3,16
SMILES,NS3 helicase inh,HSP90 refold inh,HSF-1 act,HSF1 inhib,Hep lipid drop
CC(=O)Nc1ccc(-c2nnn(CC(=O)Nc3ccc4c(c3)OCO4)n2)cc1Cl,-24,-1,-67,-59*,6
COc1ccc(N(C(C)C(=O)N2CCC(Cc3ccccc3)CC2)S(C)(=O)=O)cc1 (stereo not drawn),-3,2,0,5,-15
COc1ccc(C(=O)Cn2c(C(=O)/C=C/c3ccccc3)nc3ccccc32)cc1,0,3,341*,225,16
COc1ccc(NC(=O)C2CC2)cc1-n1cnnn1,6,2,-76,-72*,.
O=C(N/N=C\c1cn(-c2ccccc2)nc1-c1ccccc1)c1ccc2c(c1)OCO2,4,0,16,13,.
Cc1cccc(NC(=O)CCc2c(C)nn(-c3ccc(N4CCCCC4)nn3)c2C)c1,-28,-5,64*,32,-43

# Source: PubChem BioAssay
